Entries after “also recorded” stand apart in the source; their conditions may differ.
Key:
Format in all cases: cell-based
N1303K-CFTR [1] = target: T1, N1303K-CFTR (Homo sapiens, UniProt P13569, N1303K); assay: Co-potentiator activity in N1303K-CFTR expressing FRT cell model; details: for co-potentiator activity (in words) / VMAX: N1303K-CFTR expressing FRT cells; for VMAX: 20 = 100%; for fold more potent than 20: EC50 relative to 20
Method in brief: (§1)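 FRT cells stably expressing N1303K-CFTR, grown on permeable supports and corrected with 3 μM VX-661 for 18–24 h. Short-circuit current was recorded at 37 °C in HCO3-buffered solutions with a chloride gradient and the basolateral membrane permeabilized with 250 μg/ml amphotericin B. Additions: 20 μM forskolin, 5 μM VX-770, rising test compound concentrations, then 10 μM CFTRinh-172. EC50 and maximal response come from concentration-dependence data (n=3, mean ± S.E.M.), with potency relative to a reference co-potentiator.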

N1303K-CFTR [2] = target: T1, N1303K-CFTR; assay: Short-circuit current in FRT cells expressing N1303K-CFTR; details: N1303K-CFTR EC50
Method in brief: as §1

R347P-CFTR = R347P-CFTR (Homo sapiens, UniProt P13569, R347P); assay: Short-circuit current in FRT cells expressing R347P-CFTR; details: 20 μM 2i after 20 μM forskolin and 5 μM VX-770
Method in brief: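 Permeabilized FRT monolayers stably expressing R347P-CFTR were pre-corrected with 3 μM VX-661 for 18–24 h. Short-circuit current was measured at 37 °C in HCO3-buffered solutions under a chloride gradient, with the basolateral membrane opened using 250 μg/ml amphotericin B. Sequential additions: 20 μM forskolin, 5 μM VX-770, 20 μM test compound, then 10 μM CFTRinh-172.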

N1303K-CFTR [3] = target: T1, N1303K-CFTR; assay: Short-circuit current in gene-edited 16HBE14o- cells expressing N1303K-CFTR
Method in brief: (§2)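 Gene-edited 16HBE14o- human bronchial epithelial cells carrying endogenous N1303K or I1234del CFTR were grown on permeable supports. The I1234del cells were corrected with 18 μM VX-661 plus 3 μM VX-445 for 18–24 h. Short-circuit current was measured at 37 °C in Hepes-buffered solutions with a chloride gradient. Additions: 20 μM forskolin, 5 μM VX-770, 10 μM test compound, then 10 μM CFTRinh-172. The CFTRinh-172-inhibitable ΔIsc is compared with the VX-770-alone response (mean ± S.E.M., n=3, unpaired t-test).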

I1234del-CFTR = I1234del-CFTR (Homo sapiens, UniProt P13569, DEL1234-1239); assay: Short-circuit current in gene-edited 16HBE14o- cells expressing I1234del-CFTR; details: 10 μM 2i
Method in brief: as §2

SMILES | co-potentiator activity (in words) (N1303K-CFTR [1]) | other results
COc1ccc2[nH]c3c(c2c1)CCN[C@@]31CCN2Cc3ccccc3C[C@H]2C1 (racemic) [6b, (+/−)-(2R,11aS)-6’-methoxy-1,2’,3,3’,4,4’,6,9’,11,11a-decahydrospiro[pyrido[1,2-b]isoquinoline-2,1’-pyrido[3,4-b]indole]] | inactive | 
COc1ccc2[nH]c3c(c2c1)CCNC31CCN(Cc2cc(Cl)ccc2[N+](=O)[O-])CC1 [1c, 1-(5-Chloro-2-nitrobenzyl)-6’-methoxy-2’,3’,4’,9’-tetrahydrospiro[piperidine-4,1’-pyrido[3,4-b]indole]] |  | VMAX (N1303K-CFTR [1]): improved Vmax
COc1ccc2[nH]c3c(c2c1)CCNC31CCN(Cc2ccc(Cl)cc2Cl)CC1 [1d, 1-(2,4-Dichlorobenzyl)-6’-methoxy-2’,3’,4’,9’-tetrahydrospiro[piperidine-4,1’-pyrido[3,4-b]indole]] | decreased activity | 
COc1ccc2[nH]c3c(c2c1)CCNC31CCN(Cc2cc(F)cc(Cl)c2)CC1 [1e, 1-(3-Chloro-5-fluorobenzyl)-6’-methoxy-2’,3’,4’,9’-tetrahydrospiro[piperidine-4,1’-pyrido[3,4-b]indole]] | decreased activity | 
COc1ccc2[nH]c3c(c2c1)CCNC31CCN(Cc2ccc(F)c(Cl)c2F)CC1 [1j, 1-(3-Chloro-2,4-difluorobenzyl)-6’-methoxy-2’,3’,4’,9’-tetrahydrospiro[piperidine-4,1’-pyrido[3,4-b]indole]] |  | VMAX (N1303K-CFTR [1]): improved Vmax
COc1ccc2[nH]c3c(c2c1)CCNC31CCN(Cc2ccc(F)cc2F)CC1 [2a, 1-(2,4-Difluorobenzyl)-6’-methoxy-2’,3’,4’,9’-tetrahydrospiro[piperidine-4,1’-pyrido[3,4-b]indole]] | active | 
COc1ccc2[nH]c3c(c2c1)CCNC31CCN(Cc2cc(F)cc(F)c2)CC1 [2c, 1-(3,5-Difluorobenzyl)-6’-methoxy-2’,3’,4’,9’-tetrahydrospiro[piperidine-4,1’-pyrido[3,4-b]indole]] | active | 
COc1ccc2[nH]c3c(c2c1)CCNC31CCN(Cc2c(F)c(F)c(F)c(F)c2F)CC1 [2e, 6’-Methoxy-1-((perfluorophenyl)methyl)-2’,3’,4’,9’-tetrahydrospiro[piperidine-4,1’-pyrido[3,4-b]indole]] | active | 
COc1ccc2[nH]c3c(c2c1)CCNC31CCN(Cc2cc(F)c(F)cc2F)CC1 [2i, 6’-Methoxy-1-(2,4,5-trifluorobenzyl)-2’,3’,4’,9’-tetrahydrospiro[piperidine-4,1’-pyrido[3,4-b]indole]] | most potent | fold improvement in potency over the original compound (20) (N1303K-CFTR [2]): ~ 17 fold; activation of R347P-CFTR (in words) (R347P-CFTR): not activated; fold greater response than VX-770 alone (N1303K-CFTR [3]; 10 μM 2i): approximately 6 fold; CFTRinh-172-inhibitable short-circuit current response (N1303K-CFTR [3]; 10 μM 2i after 20 μM forskolin and 5 μM VX-770, mean ± S.E.M., n=3): 16.1 ± 0.4 μA/cm^2; fold greater response than VX-770 alone (I1234del-CFTR): ~2 fold
COc1ccc2[nH]c3c(c2c1)CCNC31CCNCC1 [3a, 6’-Methoxy-2’,3’,4’,9’-tetrahydrospiro[piperidine-4,1’-pyrido[3,4-b]indole]] | inactive | 
COc1ccc2[nH]c3c(c2c1)CCNC31CCN(CCc2ccccc2)CC1 [3c, 6’-Methoxy-1-phenethyl-2’,3’,4’,9’-tetrahydrospiro[piperidine-4,1’-pyrido[3,4-b]indole]] | greatly reduced activity; also recorded: inactive | 
COc1ccc2[nH]c3c(c2c1)CCNC31CCN(CCCc2ccccc2)CC1 [3d, 6’-Methoxy-1-(3-phenylpropyl)-2’,3’,4’,9’-tetrahydrospiro[piperidine-4,1’-pyrido[3,4-b]indole]] | greatly reduced activity; also recorded: inactive | 
COc1ccc2[nH]c3c(c2c1)CCNC31CCN(Cc2ccco2)CC1 [3e, 1-(Furan-2-ylmethyl)-6’-methoxy-2’,3’,4’,9’-tetrahydrospiro[piperidine-4,1’-pyrido[3,4-b]indole]] | active, but less potent | 
COc1ccc2[nH]c3c(c2c1)CCNC31CCN(Cc2ccccn2)CC1 [3f, 6’-Methoxy-1-(pyridin-2-ylmethyl)-2’,3’,4’,9’-tetrahydrospiro[piperidine-4,1’-pyrido[3,4-b]indole]] | active, but less potent | Emax (N1303K-CFTR [1]; FRT, read-out: VMAX): 107%
COc1ccc2[nH]c3c(c2c1)CCNC31CCN(Cc2cccnc2)CC1 [3g, 6’-Methoxy-1-(pyridin-3-ylmethyl)-2’,3’,4’,9’-tetrahydrospiro[piperidine-4,1’-pyrido[3,4-b]indole]] | active, but less potent | 
COc1ccc2[nH]c3c(c2c1)CCNC31CCCN(Cc2ccc(F)cc2F)CC1 (stereo not drawn) [4a, 1-(2,4-Difluorobenzyl)-6’-methoxy-2’,3’,4’,9’-tetrahydrospiro[azepane-4,1’-pyrido[3,4-b]indole]] | inactive | 
COc1ccc2[nH]c3c(c2c1)CCNC31CCN(Cc2ccc(F)cc2F)C1 (stereo not drawn) [4b, 1’-(2,4-Difluorobenzyl)-6-methoxy-2,3,4,9-tetrahydrospiro[pyrido[3,4-b]indole-1,3’-pyrrolidine]] | inactive; also recorded: abolished activity | 
COc1ccc2[nH]c3c(c2c1)CCNC31CCCN(Cc2ccc(F)cc2F)C1 (stereo not drawn) [4c, 1-(2,4-Difluorobenzyl)-6’-methoxy-2’,3’,4’,9’-tetrahydrospiro[piperidine-3,1’-pyrido[3,4-b]indole]] | inactive; also recorded: abolished activity | 
COc1ccc2[nH]cc(CCNC3CCN(Cc4ccccc4)CC3)c2c1 [4d, 1-Benzyl-N-(2-(5-methoxy-1H-indol-3-yl)ethyl)piperidin-4-amine] | abolished activity | 
Fc1ccc(CN2CCC3(CC2)NCCc2c3[nH]c3ccc(Cl)cc23)c(F)c1 [5c, 6’-Chloro-1-(2,4-difluorobenzyl)-2’,3’,4’,9’-tetrahydrospiro[piperidine-4,1’-pyrido[3,4-b]indole]] | tolerated | fold more potent than 20 (N1303K-CFTR [1]): approximately 4 fold
COc1ccc2c3c([nH]c2c1)C1(CCN(Cc2ccc(F)cc2F)CC1)NCC3 [5d, 1-(2,4-Difluorobenzyl)-7’-methoxy-2’,3’,4’,9’-tetrahydrospiro[piperidine-4,1’-pyrido[3,4-b]indole]] | decreased activity | fold more potent than 20 (N1303K-CFTR [1]): approximately 4 fold
COc1ccc2c(c1)c1c(n2C)C2(CCN(Cc3ccc(F)cc3F)CC2)NCC1 [5e, 1-(2,4-Difluorobenzyl)-6’-methoxy-9’-methyl-2’,3’,4’,9’-tetrahydrospiro[piperidine-4,1’-pyrido[3,4-b]indole]] | inactive; also recorded: inactivity | 
